In ChEMBL document CHEMBL4342513, “Implementation of the CYP Index for the Design of Selective Tryptophan-2,3-dioxygenase Inhibitors” (ACS Med Chem Lett, 2020):
pEC50, pIC50: −log10 of the molar value. In brackets after ≈: the same amount, converted by molar mass.

What was measured:
[1] = biological target: Indoleamine 2,3-dioxygenase 1 (Homo sapiens, UniProt P14902); assay: Inhibition of IDO1 in human A172 cells after 24 hrs in presence of IFNgamma by NFK green reagent based assay; assay type: cell-based
Homo sapiens [2] = organism: Homo sapiens; assay: Selectivity index, ratio of EC50 for inhibition of IDO1 in human A172 cells in presence of IFNgamma to EC50 for inhibition of TDO in human SW48 cells; assay type: cell-based
[3] = Clearance in mouse liver microsomes; assay type: ADME, Microsome
Summary of the method: (§1)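 Clearance was measured in liver microsome incubations from human, rat and mouse. It is expressed as scaled clearance in mL/min/kg.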

[4] = Lipophilicity, log D of compound at pH 7.4; assay type: physicochemical; details: buffer
[5] = Clearance in rat liver microsomes; assay type: ADME, Microsome; summary of the method: as §1
[6] = Clearance in human liver microsomes; assay type: ADME, Microsome; summary of the method: as §1
[7] = biological target: T1, Tryptophan 2,3-dioxygenase (Homo sapiens, UniProt P48775); assay: Inhibition of TDO in human SW48 cells after 24 hrs by NFK green reagent based assay; assay type: cell-based
[8] = biological target: T1, Tryptophan 2,3-dioxygenase; assay: Inhibition of TDO (unknown origin)
Homo sapiens [9] = organism: Homo sapiens; assay: Selectivity index, ratio of IC50 for inhibition of CYP3A4 (unknown origin) to EC50 for inhibition of EC50 for inhibition of TDO in human SW48 cells; assay type: cell-based
Cytochrome P450 3A4 = Cytochrome P450 3A4 (Homo sapiens, UniProt P08684); assay: Inhibition of CYP3A4 (unknown origin); assay type: ADME
[10] = Clearance in iv dosed mouse plasma; assay type: ADME, organism-based
Summary of the method: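 Compounds were given to mice as discrete (single-compound) intravenous doses. Plasma clearance (CLp) is expressed in mL/min/kg.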

[11] = Oral bioavailability in mouse at 1 mg/kg dosed as cassette formulation; assay type: ADME, organism-based; details: in vivo
[12] = Unbound clearance in mouse plasma; assay type: ADME, cell-free
[13] = Kinetic solubility of compound; assay type: physicochemical; details: read-out: Kinetic_solubility
[14] = Half life in mouse; assay type: ADME, organism-based; details: in vivo
[15] = AUC (infinity) in mouse; assay type: ADME, organism-based; design: time infinity; details: in vivo, BLD = below limit of detection
[16] = Apparent permeability across apical to basolateral side in MDCK cells; assay type: ADME, cell-based, Canis lupus familiaris; details: dog
[17] = Protein binding in mouse plasma assessed as unbound fraction; assay type: ADME, cell-free
[18] = Volume of distribution at steady state in mouse; assay type: ADME, organism-based; details: in vivo, read-out: Vdss
[19] = biological target: T1, Tryptophan 2,3-dioxygenase; assay: Inhibition of recombinant human TDO using L-tryptophan as substrate preincubated for 5 mins followed by substrate addition and measured after 15 mins by RapidFire-Mass spectrometry

Chain of Indoleamine 2,3-dioxygenase 1 (P14902 whole entry): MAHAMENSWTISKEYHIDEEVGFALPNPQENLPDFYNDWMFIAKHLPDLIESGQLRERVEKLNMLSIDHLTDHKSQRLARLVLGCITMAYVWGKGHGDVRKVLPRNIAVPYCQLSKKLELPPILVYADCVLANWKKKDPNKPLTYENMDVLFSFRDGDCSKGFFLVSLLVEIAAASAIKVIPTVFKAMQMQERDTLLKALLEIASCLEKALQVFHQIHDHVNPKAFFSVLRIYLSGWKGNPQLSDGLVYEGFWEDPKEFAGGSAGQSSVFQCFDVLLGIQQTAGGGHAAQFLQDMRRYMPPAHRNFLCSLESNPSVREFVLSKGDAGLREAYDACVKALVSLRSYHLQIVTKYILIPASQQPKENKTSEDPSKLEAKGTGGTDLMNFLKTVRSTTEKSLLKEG
Chain of Cytochrome P450 3A4 (P08684 whole entry): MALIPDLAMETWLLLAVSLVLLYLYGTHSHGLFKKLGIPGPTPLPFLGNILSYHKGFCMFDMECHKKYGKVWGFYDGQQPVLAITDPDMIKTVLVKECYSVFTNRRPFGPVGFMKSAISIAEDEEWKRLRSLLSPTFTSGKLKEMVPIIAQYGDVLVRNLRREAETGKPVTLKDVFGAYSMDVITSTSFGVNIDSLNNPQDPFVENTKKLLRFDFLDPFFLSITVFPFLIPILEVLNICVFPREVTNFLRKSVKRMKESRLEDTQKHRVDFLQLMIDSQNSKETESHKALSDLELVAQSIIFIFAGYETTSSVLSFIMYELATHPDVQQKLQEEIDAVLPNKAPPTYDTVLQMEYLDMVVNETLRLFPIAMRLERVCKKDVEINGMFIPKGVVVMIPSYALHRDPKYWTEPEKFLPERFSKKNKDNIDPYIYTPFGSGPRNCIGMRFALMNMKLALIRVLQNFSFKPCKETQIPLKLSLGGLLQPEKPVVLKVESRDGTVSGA
T1 sequence (P48775 whole entry): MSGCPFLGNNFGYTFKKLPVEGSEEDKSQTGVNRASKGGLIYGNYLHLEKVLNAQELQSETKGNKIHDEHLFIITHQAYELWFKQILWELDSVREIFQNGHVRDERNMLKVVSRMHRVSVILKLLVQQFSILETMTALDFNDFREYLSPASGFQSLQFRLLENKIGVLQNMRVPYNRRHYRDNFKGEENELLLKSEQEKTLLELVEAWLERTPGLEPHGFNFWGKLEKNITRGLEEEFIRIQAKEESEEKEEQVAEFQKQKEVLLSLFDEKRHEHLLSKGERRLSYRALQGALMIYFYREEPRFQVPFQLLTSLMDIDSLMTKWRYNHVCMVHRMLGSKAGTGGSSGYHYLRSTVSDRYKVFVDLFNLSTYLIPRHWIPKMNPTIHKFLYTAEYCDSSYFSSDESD

SMILES	pEC50 [1]	Ratio EC50 (Homo sapiens [2])	CLhep predicted [3] [L/h/kg]	logD [4]	CLhep predicted [5] [L/h/kg]	CLhep predicted [6] [L/h/kg]	pEC50 [7]	Ratio IC50/EC50 (Homo sapiens [9])	pIC50 (Cytochrome P450 3A4)	other results
O[C@@H]1CCC[C@H]1[C@H]1c2ccccc2-c2cncn21	5.66	31	3.54	2.2	2.1	0.3	7.15	–	–	–
NS(=O)(=O)NCCNc1nonc1C(=NO)Nc1ccc(F)c(Br)c1 [EPACADOSTAT]	–	–	–	–	–	–	–	–	–	pIC50 [8]: < 5.00
O[C@@H]1COCC[C@H]1[C@H]1c2ccccc2-c2cncn21	5.80	22	–	1.3	–	–	7.14	8.3	6.22	–
O[C@@H]1c2nonc2CC[C@H]1[C@H]1c2ccccc2-c2cncn21	5.34	85	2.7	–	1.98	< 0.234	7.27	150	5.09	clearance [10]: 3.78 L/h/kg; bioavailability [11]: < 5%; CL free [12]: 13.8 L/h/kg; solubility kinetic [13]: 165 µM (≈ 48.6 µg/mL); half-life [14]: 12.6 min; AUC [15]: Bld; Papp A→B [16]: 230 nm/s; fraction unbound [17]: 0.27; Vd [18]: 1.1 L/kg
OCCC1c2ccccc2-c2cnsc21 (centres undefined)	–	–	–	–	–	–	–	–	–	pIC50 [19]: 5.15
OCCC1c2ccccc2-n2cncc21 (centres undefined)	–	–	–	–	–	–	–	–	–	pIC50 [19]: 7.22
O[C@@H]1c2ccncc2CC[C@H]1[C@H]1c2ccccc2-c2cncn21	6.10	17	4.02	–	2.76	0.66	–	< 2	> 7.00	–
CC(C)([C@H](O)c1ncco1)[C@H]1c2ccccc2-c2cncn21	–	–	–	2.3	–	–	7.15	< 2	–	–
OCCC1c2ccccc2-c2cncn21 (centres undefined)	–	–	–	–	–	–	–	–	–	pIC50 [19]: 7.70
CS(=O)(=O)N1CC[C@@H]([C@H]2c3ccccc3-c3cncn32)[C@H](O)C1	6.01	11	–	0.7	–	–	7.06	> 120	< 5.00	–
OCCn1c2ccccc2c2cncn21	–	–	–	–	–	–	–	–	–	pIC50 [19]: 7.70
CN1CC[C@@H]([C@H]2c3ccccc3-c3cncn32)[C@H](O)C1	4.70	14	–	1.4	–	–	–	–	–	–
NC(=O)c1ccc2c(c1)[C@@H](O)[C@H]([C@H]1c3ccccc3-c3cncn31)CC2	5.59	74	4.02	–	1.56	0.444	7.46	100	5.44	–
CS(=O)(=O)c1ccc2c(c1)CC[C@@H]([C@H]1c3ccccc3-c3cncn31)[C@@H]2O	5.89	20	4.86	–	2.76	0.414	7.19	43	5.55	–
N#Cc1ccc2c(c1)[C@@H](O)[C@H]([C@H]1c3ccccc3-c3cncn31)CC2	6.16	12	4.74	–	2.64	0.84	7.22	55	5.48	Papp A→B [16]: 17 nm/s
O[C@@H]1c2ccccc2CC[C@H]1[C@H]1c2ccccc2-c2cncn21	6.62	–	4.5	–	2.82	0.66	–	–	–	–

SMILES	pEC50 [1]	Ratio EC50 (Homo sapiens [2])	CLhep predicted [3] [L/h/kg]	logD [4]	CLhep predicted [5] [L/h/kg]	CLhep predicted [6] [L/h/kg]	pEC50 [7]	Ratio IC50/EC50 (Homo sapiens [9])	pIC50 (Cytochrome P450 3A4)	other results
OCCn1c2ccccc2n2cnnc12	–	–	–	–	–	–	–	–	–	pIC50 [19]: 4.77
O[C@H](C[C@H]1c2c(F)cccc2-c2cncn21)[C@H]1CC[C@H](O)CC1 [NAVOXIMOD]	–	–	–	–	–	–	–	–	–	pEC50 [8]: 5.70
O[C@@H]1CC[C@H]1[C@H]1c2ccccc2-c2cncn21	5.85	67	3.54	1.7	1.62	0.354	7.44	–	–	–
O=C1CC(c2c[nH]c3ccc(F)cc23)C(=O)N1 (centres undefined) [PF-06840003]	–	–	–	–	–	–	–	–	–	pIC50 [8]: < 5.00
C[C@H]([C@H](O)C1CCCCC1)[C@H]1c2ccccc2-c2cncn21	6.17	11	4.5	3.9	2.52	0.96	7.21	–	–	–
O[C@@H](C[C@H]1c2ccccc2-c2cncn21)C1CCCCC1	–	–	4.8	2.8	2.7	1.08	–	–	–	–
CP(C)(=O)c1ccc2c(c1)[C@@H](O)[C@H]([C@H]1c3ccccc3-c3cncn31)CC2	5.00	77	2.34	–	1.14	< 0.234	6.89	12	5.80	–
CS(=O)(=O)c1ccc2c(c1)[C@@H](O)[C@H]([C@H]1c3ccccc3-c3cncn31)CC2	6.06	23	3.84	–	1.98	0.396	7.41	150	5.22	–
O[C@@H]1CCOC[C@H]1[C@H]1c2ccccc2-c2cncn21	5.54	14	–	1.5	–	–	–	3.1	6.19	–
O[C@@H]1c2nncn2CC[C@H]1[C@H]1c2ccccc2-c2cncn21	< 4.60	> 3	0.84	–	0.366	< 0.234	5.13	> 1	< 5.00	–
Cn1ncc2c1CC[C@@H]([C@H]1c3ccccc3-c3cncn31)[C@@H]2O	4.89	34	2.76	–	1.14	< 0.234	6.42	9	5.48	–
c1ccc2c(c1)-c1cncn1[C@H]2C1CCCCC1	–	13	4.44	3.7	2.7	0.9	–	–	–	–
OCCC1c2ccccc2-n2nncc21 (centres undefined)	–	–	–	–	–	–	–	–	–	pIC50 [19]: < 4.60
O[C@@H]1CCCC[C@H]1[C@H]1c2ccccc2-c2cncn21	6.14	14	3.72	2.7	2.22	0.582	7.30	–	–	–
CC(=O)N1CC[C@@H]([C@H]2c3ccccc3-c3cncn32)[C@H](O)C1	< 4.60	> 8	–	1.1	–	–	5.52	–	–	–
C[C@H]([C@H](O)c1ccccc1)[C@H]1c2ccccc2-c2cncn21	–	–	–	–	–	–	≥ 7.49	–	–	–
